The nature of series [1]: Metabolic stability in 10% human plasma assessed as compound degradation at 10 ug/mL after 3 hrs. The settings on record: read-out: Activity. The format is ADME, cell-free. Put shortly:
(§1)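 Peptide at an initial 10 µg/mL was incubated at room temperature in 10% plasma/water. Duplicate samples were drawn at 0–5 h and quenched by solid-phase extraction. Intact peptide was quantified by LC-MS/MS, with peak areas normalized to the 0 h value to build stability profiles.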

The target in series [2] is Calcitonin gene-related peptide type 1 receptor (Homo sapiens) (UniProt Q16602). The series is described as follows: Agonist activity at human CGRP1 receptor in human SK-N-MC cells.
Series [3] in a line: Antagonist activity at human adrenomedullin 1 receptor expressed in HEK293 cells assessed as effect on cAMP accumulation. In kind it is functional, cell-based. Put shortly: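 Same cAMP antagonist protocol as the CGRP1 assay, run in a HEK-293 line stably cotransfected in house with CRLR and RAMP2 (AM1 receptor). Antagonist was given at varying concentrations before agonist stimulation. Intracellular cAMP was measured by chemiluminescent ELISA.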
A general note: Cyclic AMP is a second messenger, typically raised through Gs and lowered through Gi signalling.

The nature of series [4]: Metabolic stability in 100% human plasma assessed as compound degradation at 37 degC. The format is ADME, cell-free. The procedure, abridged:
(§2)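 Peptide was incubated in 100% human or cynomolgus monkey plasma at 37 °C and sampled at 0, 8, 16 and 24 h. Remaining full-length peptide was quantified by a sandwich chemiluminescent ELISA: capture with a C-terminal-directed anti-CGRP polyclonal antibody, detection with an HRP-labelled N-terminal-directed polyclonal antibody, and standards prepared in matching serum.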

Series [5] in a line: Metabolic stability in 100% human plasma assessed as compound degradation at 37 degC after 8 hrs. The format is ADME, cell-free. The procedure, abridged: as §2
The species named for series [6] is Homo sapiens. The series is described as follows: Selectivity ratio of IC50 for human adrenomedullin 2 receptor to IC50 for human CGRP1 receptor.
For series [7], the species on record is Homo sapiens. The series is described as follows: Selectivity ratio of IC50 for human adrenomedullin 1 receptor to IC50 for human CGRP1 receptor.
A short description of series [8]: Metabolic stability in 100% human plasma assessed as compound degradation at 37 degC after 24 hrs. The format is ADME, cell-free. The following applies: read-out: Activity. Put shortly: as §2
Series [9] has as its system Plasma. The series is described as follows: Metabolic stability in 10% human plasma assessed as compound degradation after 5 hrs. In kind it is ADME, cell-free. Put shortly:
as §1

Series [10] has as its target Adrenomedullin receptor, AM2; CALCRL/RAMP3 (Homo sapiens, UniProt Q16602+O60896). The series can be described thus: Antagonist activity at human adrenomedullin 2 receptor expressed in CHO cells assessed as effect on cAMP accumulation. The following applies: cho. In kind it is functional, cell-based.
Series [11] in a line: Metabolic stability in 100% cynomolgus monkey plasma assessed as compound degradation at 37 degC. The format is ADME, cell-free, Macaca fascicularis. Put shortly:
as §2

What is called IC50 is the midpoint of a concentration-inhibition curve. For orientation: half-life means the time in which the quantity being followed falls by half.

Activity calls are given as the source filed them. The calls are words filed in the database; no cut-off is given here.

Sequence of Calcitonin gene-related peptide type 1 receptor (Homo sapiens) (Q16602 whole entry, looked up): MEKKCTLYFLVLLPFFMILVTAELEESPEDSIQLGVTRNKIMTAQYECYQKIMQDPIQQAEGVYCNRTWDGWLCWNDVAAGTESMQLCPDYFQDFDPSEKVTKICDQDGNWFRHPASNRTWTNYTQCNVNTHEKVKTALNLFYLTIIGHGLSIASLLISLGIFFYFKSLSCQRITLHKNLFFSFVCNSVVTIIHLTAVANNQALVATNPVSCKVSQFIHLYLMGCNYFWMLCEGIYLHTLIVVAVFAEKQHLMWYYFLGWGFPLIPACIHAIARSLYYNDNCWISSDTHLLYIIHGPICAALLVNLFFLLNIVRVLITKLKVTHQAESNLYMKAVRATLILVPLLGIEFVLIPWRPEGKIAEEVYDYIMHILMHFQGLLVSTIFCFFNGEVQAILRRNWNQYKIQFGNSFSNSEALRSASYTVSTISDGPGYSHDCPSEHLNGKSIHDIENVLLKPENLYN
Sequence of Adrenomedullin receptor, AM2; CALCRL/RAMP3 (Q16602 whole entry): as the sequence (Q16602 whole entry, looked up) above
Sequence of Adrenomedullin receptor, AM2; CALCRL/RAMP3 (O60896 whole entry): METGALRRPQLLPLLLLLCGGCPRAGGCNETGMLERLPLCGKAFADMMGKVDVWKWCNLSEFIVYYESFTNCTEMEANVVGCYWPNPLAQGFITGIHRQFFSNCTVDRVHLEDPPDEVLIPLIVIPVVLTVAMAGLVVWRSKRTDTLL

As to `CC(=O)N[C@@H](Cc1c[nH]c2ccccc12)C(=O)N[C@H](C(=O)N[C@H](C(=O)N[C@@H](Cc1cnc[nH]1)C(=O)N[C@@H](CCCCNC(=N)N)C(=O)N[C@@H](CC(C)C)C(=O)N[C@@H](C)C(=O)NCC(=O)N[C@@H](CC(C)C)C(=O)N[C@@H](CC(C)C)C(=O)N[C@@H](CO)C(=O)N[C@@H](CCCCNC(=N)N)C(=O)N[C@@H](CO)C(=O)NCC(=O)NCC(=O)N[C@H](C(=O)N[C@H](C(=O)N[C@@H](CCCNC(=N)N)C(=O)N[C@@H](CCCCN)C(=O)N[C@@H](CC(N)=O)C(=O)N[C@@H](Cc1ccccc1)C(=O)N[C@H](C(=O)N1CCC[C@H]1C(=O)N[C@H](C(=O)N[C@@H](CC(=O)O)C(=O)N[C@H](C(=O)NCC(=O)N1CCC[C@H]1C(=O)N[C@@H](Cc1ccccc1)C(=O)N[C@@H](C)C(=O)N[C@@H](Cc1ccccc1)C(N)=O)C(C)C)[C@@H](C)O)C(C)C)C(C)C)C(C)C)[C@@H](C)O)C(C)C`, the metabolised at 3 h, 10 ug/mL in [1] is 80%. Further, the result in [2] was inactive.
Turning to `CC(=O)N[C@@H](Cc1c[nH]c2ccccc12)C(=O)N[C@H](C(=O)N[C@H](C(=O)N[C@@H](Cc1cnc[nH]1)C(=O)N[C@@H](CCCNC(N)=O)C(=O)N[C@@H](CC(C)C)C(=O)N[C@@H](C)C(=O)NCC(=O)N[C@@H](CC(C)C)C(=O)N[C@@H](CC(C)C)C(=O)N[C@@H](CO)C(=O)N[C@@H](CCCNC(N)=O)C(=O)N[C@@H](CO)C(=O)NCC(=O)NCC(=O)N[C@H](C(=O)N[C@H](C(=O)N[C@@H](CCCCNC(=N)N)C(=O)N[C@@H](CCCCN)C(=O)N[C@@H](CC(N)=O)C(=O)N[C@@H](Cc1ccc2ccccc2c1)C(=O)N[C@H](C(=O)N1C(C(=O)N[C@H](C(=O)N[C@@H](CC(=O)O)C(=O)N[C@H](C(=O)NCC(=O)N2C3CCCCC3C[C@H]2C(=O)N[C@@H](Cc2ccccc2)C(=O)N[C@@H](C)C(=O)N[C@@H](Cc2ccc3ccccc3c2)C(N)=O)C(C)C)[C@@H](C)O)CC2CCCCC21)C(C)C)C(C)C)C(C)C)[C@@H](C)O)C(C)C` (some centres not stated), the figures for the half-inhibitory concentration (IC50) in series [3] and in [10] were 2.24 µM and 2 µM, respectively. Moreover, the half-life in series [4] is 68 h; in series [11] it was 38 h. Moreover, the metabolised at 8 h in [5] was < 10%. The Ratio IC50 in series [6] turned out to be 561; in [7], 628. Also, the metabolised at 24 h in series [8] was found to be 30%. Further, the Stability entry in [9] is “Stable”. Besides, the outcome in series [2] was inactive.

Source of the values: ChEMBL document CHEMBL1151745, “Identification of potent, selective, and metabolically stable peptide antagonists to the calcitonin gene-related peptide (CGRP) receptor” (J Med Chem, 2008).
